Published values of several laboratories.
Compare with care: the assays were run in different laboratories.
Target: Adenosine receptor A2a (ADORA2A, Homo sapiens, UniProt P29274)

SMILES	read-out	technique	tested at	quantity	value
CC(C)Cn1cnc2c(N)nc3ccccc3c21	ligand displacement	radioligand	10 µM	inhibition	89%
COc1ccc(S(=O)(=O)N2CCCCC2)cc1C	ligand displacement	radioligand	10 µM	inhibition	< 30%
COCc1c(-c2cc3cc(C)cc(OC)c3s2)c2c(N)ncnn2c1CN1CCNC(=O)C1	ligand displacement	radioligand	10 µM	inhibition	7%
O=c1ccc2ccccc2o1	ligand displacement	radioligand	10 µM	inhibition	-4.26%
CCN(CC)CCCC[C@H](NC(=O)[C@H](CC(C)C)NC(=O)[C@H](C)NC(=O)[C@H](Cc1ccccc1)NC(=O)c1ccc(C(C)(C)C)cc1)C(=O)N[C@@H](CO)C(=O)OC	ligand displacement	radioligand	10 µM	remaining binding	102%
Nc1ncc(-c2nc(N3CCOCC3)nc(N3CCOCC3)n2)c(C(F)F)n1	cell-free assay	radioligand	10 µM	remaining signal	93.3%
c1ccc(C(NCCNC(c2ccccc2)c2ccccc2)c2ccccc2)cc1	cell-free assay	–	10 µM	inhibition	12%
OC[C@@]12C[C@@H]1[C@@H](n1cnc3c(NC(C4CCCC4)C4CCCC4)nc(Cl)nc31)[C@H](O)[C@@H]2O	ligand displacement	radioligand	10 µM	inhibition	24%
O=C(Nc1cccnn1)N1CCN([C@@H]2CCOc3cc(C(F)(F)F)ccc32)CC1	ligand displacement	–	20 µM	inhibition	15%
Clc1ccc2c(C3CCN(CCc4c[nH]c5ccccc45)CC3)c[nH]c2c1	ligand displacement	radioligand	10 µM	inhibition	-12%
C[C@H](C(=O)N[C@H]1COc2ccccc2[C@@H]1S(C)(=O)=O)c1ccc(F)cc1	cell-free assay	–	10 µM	inhibition	1%
OC[C@@]12C[C@@H]1[C@@H](n1cnc3c(NC(C4CCCC4)C4CCCC4)nc(Cl)cc31)[C@H](O)[C@@H]2O	ligand displacement	radioligand	10 µM	inhibition	-12%
CC(C)N1CCC[C@H]1CNC(=O)c1cn(C2CCCC2)c(=O)c2c1c1ccccc1n2C	ligand displacement	radioligand	10 µM	inhibition	6%
